Experimental data: ChEMBL document CHEMBL1124728, “Small peptide inhibitors of smooth muscle myosin light chain kinase” (J Med Chem, 1990)
Each block holds one compound with its values, some of them ahead of it. Starred links: 1 amine or outer side, 2 acyl side, 3 side chain; linkers in the order of their positions; H or OH if unused. Residues, ends and D or L forms follow the SMILES beside them. *: point of attachment. isoSer(2S) = O=C([C@@H](O)CN[*:1])[*:2]; NHCH2(2-pyridyl) = c1ccc(CN*)nc1; OBn = c1ccc(CO*)cc1

Columns and labels:
[1] = target: Myosin light chain kinase, smooth muscle (Gallus gallus) (UniProt P11799); assay: Inhibition of calmodulin-independent form of Myosin light chain kinase from chicken gizzard at 100 uM; settings: 300 uM, in the assay text read “at 300 uM” for “at 100 uM”
Procedure, shortened: (§1)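 Chicken gizzard MLCK made calmodulin-independent by limited trypsin digestion. It was started with ATP and stopped with HCl. Phosphate in substrate was counted on phosphocellulose filters. IC50 was read graphically from duplicates at four concentrations and reported as the mean, or as % inhibition at one concentration.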

[2] = target: Myosin light chain kinase, smooth muscle (Gallus gallus) (UniProt P11799); assay: Inhibition of calmodulin-independent form of Myosin light chain kinase from chicken gizzard at 300 uM; procedure, shortened: as §1
[3] = target: Myosin light chain kinase, smooth muscle (Gallus gallus) (UniProt P11799); assay: Inhibition of native form of myosin light chain kinase from chicken gizzard 1000 uM
Procedure, shortened: (§2)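 Native calmodulin-dependent gizzard MLCK, over 95% homogeneous, with 200 nM calmodulin, 1 mM EGTA and about 200 μM excess free Ca2+. Started with ATP and stopped with HCl; phosphocellulose filter counting. Graphical IC50 from duplicates at four concentrations, or % inhibition at a single concentration.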

[4] = target: T1, Myosin light chain kinase, smooth muscle (Gallus gallus, UniProt P11799); assay: Inhibition of native form of myosin light chain kinase from chicken gizzard; procedure, shortened: as §2
[5] = target: Myosin light chain kinase, smooth muscle (Gallus gallus) (UniProt P11799); assay: Inhibition of native form of myosin light chain kinase at from chicken gizzard 100 uM; procedure, shortened: as §2
[6] = target: Myosin light chain kinase, smooth muscle (Gallus gallus) (UniProt P11799); assay: Inhibition of native form of myosin light chain kinase from chicken gizzard at 1000 uM; procedure, shortened: as §2
[7] = target: Myosin light chain kinase, smooth muscle (Gallus gallus) (UniProt P11799); assay: Rate of phosphate incorporation by myosin light chain kinase at 50 uM
[8] = target: T1, Myosin light chain kinase, smooth muscle; assay: Inhibition of calmodulin-independent form of MLCK(myosin light chain kinase) from chicken gizzard; procedure, shortened: as §1
[9] = target: Myosin light chain kinase, smooth muscle (Gallus gallus) (UniProt P11799); settings: 1000 uM
[10] = target: T1, Myosin light chain kinase, smooth muscle; assay: Inhibition of native form of MLCK myosin light chain kinase from chicken gizzard; procedure, shortened: as §2

T1 sequence (P11799 whole entry): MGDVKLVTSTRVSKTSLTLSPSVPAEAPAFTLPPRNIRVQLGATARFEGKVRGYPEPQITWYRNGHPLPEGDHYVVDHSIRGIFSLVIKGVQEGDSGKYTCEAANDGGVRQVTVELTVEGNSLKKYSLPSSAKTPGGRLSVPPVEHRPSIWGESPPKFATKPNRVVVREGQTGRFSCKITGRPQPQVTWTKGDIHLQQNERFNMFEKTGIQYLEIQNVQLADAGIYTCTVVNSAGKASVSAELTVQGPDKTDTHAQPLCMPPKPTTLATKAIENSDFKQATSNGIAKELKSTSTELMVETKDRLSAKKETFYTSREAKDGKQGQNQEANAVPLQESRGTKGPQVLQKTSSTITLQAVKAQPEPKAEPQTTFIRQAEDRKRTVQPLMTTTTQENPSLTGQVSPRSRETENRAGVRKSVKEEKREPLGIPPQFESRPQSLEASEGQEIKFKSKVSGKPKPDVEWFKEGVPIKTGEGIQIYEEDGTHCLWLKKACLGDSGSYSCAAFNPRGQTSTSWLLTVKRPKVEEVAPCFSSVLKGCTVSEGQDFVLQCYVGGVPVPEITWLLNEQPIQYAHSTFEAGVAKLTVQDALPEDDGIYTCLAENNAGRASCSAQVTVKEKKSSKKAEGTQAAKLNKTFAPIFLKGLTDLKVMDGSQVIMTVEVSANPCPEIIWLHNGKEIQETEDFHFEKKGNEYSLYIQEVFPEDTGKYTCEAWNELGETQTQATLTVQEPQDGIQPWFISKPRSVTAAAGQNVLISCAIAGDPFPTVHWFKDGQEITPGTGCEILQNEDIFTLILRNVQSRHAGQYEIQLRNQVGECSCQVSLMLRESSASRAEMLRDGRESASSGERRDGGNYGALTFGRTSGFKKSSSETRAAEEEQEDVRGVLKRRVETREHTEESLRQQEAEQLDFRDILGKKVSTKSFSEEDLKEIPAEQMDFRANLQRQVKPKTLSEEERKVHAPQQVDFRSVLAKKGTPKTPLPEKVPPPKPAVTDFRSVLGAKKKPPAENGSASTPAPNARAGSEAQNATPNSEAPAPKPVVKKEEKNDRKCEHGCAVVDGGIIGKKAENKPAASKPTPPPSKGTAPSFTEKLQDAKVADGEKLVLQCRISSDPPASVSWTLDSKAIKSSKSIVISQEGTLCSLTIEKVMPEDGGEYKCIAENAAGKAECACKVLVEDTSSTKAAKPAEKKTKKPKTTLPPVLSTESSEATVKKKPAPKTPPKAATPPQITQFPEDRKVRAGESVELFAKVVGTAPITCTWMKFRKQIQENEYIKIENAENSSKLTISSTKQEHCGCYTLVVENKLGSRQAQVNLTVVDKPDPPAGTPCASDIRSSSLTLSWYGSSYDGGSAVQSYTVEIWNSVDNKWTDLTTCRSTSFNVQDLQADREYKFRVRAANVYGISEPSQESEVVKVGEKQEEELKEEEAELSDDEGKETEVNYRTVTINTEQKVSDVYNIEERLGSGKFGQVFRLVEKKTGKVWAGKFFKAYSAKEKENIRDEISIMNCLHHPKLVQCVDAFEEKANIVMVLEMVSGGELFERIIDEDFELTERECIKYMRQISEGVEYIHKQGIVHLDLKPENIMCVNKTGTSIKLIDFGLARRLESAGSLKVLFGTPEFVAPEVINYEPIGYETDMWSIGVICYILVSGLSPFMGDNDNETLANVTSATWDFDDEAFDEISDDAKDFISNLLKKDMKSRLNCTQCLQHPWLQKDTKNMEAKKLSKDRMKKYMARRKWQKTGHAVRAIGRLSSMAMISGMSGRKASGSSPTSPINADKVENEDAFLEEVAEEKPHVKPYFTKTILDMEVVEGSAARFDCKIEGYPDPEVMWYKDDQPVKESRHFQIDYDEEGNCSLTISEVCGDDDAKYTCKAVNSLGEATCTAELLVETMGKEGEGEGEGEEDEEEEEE
Chain of Myosin light chain kinase, smooth muscle (Gallus gallus) (P11799 whole entry): as above

inhibition [1]: 0%
Structure (SMILES): CC(C)[C@H](NC(=O)[C@@H](/C=C/[C@@H](N)CO)CC(N)=O)C(=O)N[C@@H](Cc1ccccc1)C(=O)N[C@@H](C)C(=O)NCc1ccccc1

inhibition [1]: 0%
Structure (SMILES): CC(C)[C@H](NC(=O)[C@H](CC(N)=O)NC(=O)[C@@H](N)CO)C(=O)N[C@@H](Cc1ccccc1)C(=O)N[C@@H](C)C(=O)O (H-SNVFA-OH)

inhibition [2]: 0%
Structure (SMILES): CC(C)[C@H](NC(=O)[C@H](CC(N)=O)NC(=O)[C@@H](N)CO)C(=O)N[C@@H](Cc1ccccc1)C(=O)N[C@@H](C)C(N)=O (H-SNVFA-NH2)

inhibition [3]: 0%
Structure (SMILES): CC(C)[C@H](NC(=O)[C@H](CC(N)=O)NC(=O)[C@@H](N)CO)C(=O)OCc1ccccc1 (H-Ser-Asn-Val-OBn)

IC50 [4]: 1000 µM
Structure (SMILES): CC(C)[C@H](N)C(=O)N[C@@H](Cc1ccccc1)C(=O)N[C@@H](C)C(=O)OCc1ccccc1 (H-Val-Phe-Ala-OBn)

inhibition [1]: 33%
Structure (SMILES): CC(C)[C@H](NC[C@H](CC(N)=O)NC(=O)[C@@H](N)CO)C(=O)N[C@@H](Cc1ccccc1)C(=O)N[C@@H](C)C(=O)OCc1ccccc1

inhibition [1]: 0%
Structure (SMILES): CC(C)[C@H](NC(=O)[C@H](CC(N)=O)NC[C@@H](N)CO)C(=O)N[C@@H](Cc1ccccc1)C(=O)N[C@@H](C)C(=O)NCc1ccccc1

inhibition [5]: 32%
Structure (SMILES): CC(C)[C@H](NC(=O)[C@H](CCC(N)=O)NC(=O)[C@@H](N)CO)C(=O)N[C@@H](Cc1ccccc1)C(=O)N[C@@H](C)C(=O)OCc1ccccc1 (H-SQVFA-OBn)

inhibition [5]: 15%
Structure (SMILES): CC(C)[C@H](NC(=O)[C@H](CO)NC(=O)[C@@H](N)CO)C(=O)N[C@@H](Cc1ccccc1)C(=O)N[C@@H](C)C(=O)OCc1ccccc1 (H-SSVFA-OBn)

inhibition [1]: 5% | inhibition [6]: 0%
Structure (SMILES): CC(C)[C@H](NC(=O)[C@H](CC(N)=O)NC(=O)[C@@H](N)CO)C(=O)N[C@@H](Cc1ccccc1)C(=O)N[C@@H](C)C(=O)NCc1ccccn1 (H-SNVFA-{NHCH2(2-pyridyl)})

Rate [7]: 45 pmol/min
Structure (SMILES): CC(C)[C@H](NC(=O)[C@H](CC(N)=O)NC(=O)[C@H](CO)NC(=O)[C@@H](NC(=O)[C@H](C)NC(=O)[C@H](CCCN=C(N)N)NC(=O)[C@H](CCC(N)=O)NC(=O)[C@@H]1CCCN1C(=O)[C@H](CCCN=C(N)N)NC(=O)[C@H](CCCCN)NC(=O)[C@@H](N)CCCCN)[C@@H](C)O)C(=O)N[C@@H](Cc1ccccc1)C(=O)N[C@@H](CO)C(N)=O (H-KKRPQRATSNVFS-NH2)

inhibition [6]: 0%
Structure (SMILES): C[C@H](NC(=O)[C@@H](N)Cc1ccccc1)C(=O)OCc1ccccc1

inhibition [2]: 0%
Structure (SMILES): COC(=O)[C@H](C)NC(=O)[C@H](Cc1ccccc1)NC(=O)[C@@H](NC(=O)[C@H](CC(N)=O)NC(=O)[C@@H](N)CO)C(C)C (H-SNVFA-OMe)

inhibition [1]: 17%
Structure (SMILES): C[C@H](NC(=O)[C@H](Cc1ccccc1)NC(=O)CNC(=O)[C@H](CC(N)=O)NC(=O)[C@@H](N)CO)C(=O)OCc1ccccc1 (H-SNGFA-OBn)

IC50 [8]: 21 µM | Rate [9]: 0.017 pM/min | IC50 [10]: 28 µM
Structure (SMILES): CC(C)[C@H](NC(=O)[C@H](CC(N)=O)NC(=O)[C@@H](N)CO)C(=O)N[C@@H](Cc1ccccc1)C(=O)N[C@@H](C)C(=O)OCc1ccccc1

inhibition [5]: 14%
Structure (SMILES): CC(C)[C@H](NC(=O)[C@H](CC(N)=O)NC(=O)[C@@H](O)CN)C(=O)N[C@@H](Cc1ccccc1)C(=O)N[C@@H](C)C(=O)OCc1ccccc1 ({isoSer(2S)}-NVFA-OBn)

IC50 [4]: 800 µM
Structure (SMILES): CC(C)[C@H](NC(=O)[C@@H](N)CC(N)=O)C(=O)N[C@@H](Cc1ccccc1)C(=O)N[C@@H](C)C(=O)OCc1ccccc1 (H-NVFA-OBn)

inhibition [5]: 0%
Structure (SMILES): CC(C)[C@@H](NC(=O)[C@H](CC(N)=O)NC(=O)[C@@H](N)CO)C(=O)N[C@@H](Cc1ccccc1)C(=O)N[C@@H](C)C(=O)OCc1ccccc1

inhibition [5]: 14%
Structure (SMILES): CC(C)[C@H](NC(=O)[C@@H](CC(N)=O)NC(=O)[C@H](N)CO)C(=O)N[C@@H](Cc1ccccc1)C(=O)N[C@@H](C)C(=O)OCc1ccccc1
